Laboratory results published in ChEMBL document CHEMBL4819068, “Novel potent bifunctional carboxylesterase inhibitors based on a polyfluoroalkyl-2-imino-1,3-dione scaffold” (Eur J Med Chem, 2021).

How the values were obtained:
Acetylcholinesterase = Acetylcholinesterase (Homo sapiens, UniProt P22303); experiment: Inhibition of human erythrocyte AChE using acetylthiocholine iodide as substrate preincubated for 10 mins followed by substrate addition by Ellman's method
[1] = Antioxidant activity assessed as trolox equivalent of ABTS radical cation scavenging activity incubated for 24 hrs by UV-Vis spectrophotometric analysis; format: functional
[2] = Antioxidant activity assessed as decrease in ABTS radical cation scavenging activity incubated for 24 hrs by UV-Vis spectrophotometric analysis; format: functional
Liver carboxylesterase 1 = target: T1, Liver carboxylesterase 1 (Homo sapiens, UniProt P23141); experiment: Inhibition of human recombinant CES1 expressed in baculovirus infected BTI insect cells using 4-NPA as substrate by spectrophotometric analysis
T1 sequence (P23141 whole entry): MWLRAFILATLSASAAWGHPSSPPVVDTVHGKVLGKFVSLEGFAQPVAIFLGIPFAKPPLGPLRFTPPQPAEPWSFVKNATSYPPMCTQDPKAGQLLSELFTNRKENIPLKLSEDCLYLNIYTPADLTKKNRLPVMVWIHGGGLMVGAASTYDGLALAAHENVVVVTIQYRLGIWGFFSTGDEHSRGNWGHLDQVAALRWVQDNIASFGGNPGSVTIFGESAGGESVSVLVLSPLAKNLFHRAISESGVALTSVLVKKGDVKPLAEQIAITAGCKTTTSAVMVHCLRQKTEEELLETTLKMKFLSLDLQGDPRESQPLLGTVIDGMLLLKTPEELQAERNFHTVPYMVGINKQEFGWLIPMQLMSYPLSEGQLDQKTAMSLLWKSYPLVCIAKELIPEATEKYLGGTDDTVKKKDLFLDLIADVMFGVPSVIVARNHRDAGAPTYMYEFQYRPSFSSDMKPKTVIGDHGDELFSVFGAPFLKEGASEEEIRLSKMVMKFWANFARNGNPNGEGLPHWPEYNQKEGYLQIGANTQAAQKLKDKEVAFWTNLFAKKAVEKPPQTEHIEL
In short: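 Recombinant hCES1 (baculovirus/BTI insect cells), 0.02 unit/mL, in 0.1 M K/Na phosphate pH 7.4, 25 °C; compound (DMSO, 2% v/v final) preincubated 10 min, then 1 mM 4-nitrophenyl acetate added; 4-nitrophenol release read at 405 nm against enzyme-free blank. IC50 from eight concentrations (10^-12–10^-4 M) relative to inhibitor-free control.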

[3] = Cytotoxicity against human FetMSC cells assessed as reduction in cell viability after 72 hrs by MTT assay; format: cell-based
In short: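 Human fetal MSC (bone-marrow fibroblast-like, nonimmortalized; ≤10–15 passages) grown in F12/DMEM with 10% FBS, 3 mM L-glutamine, penicillin/streptomycin. Seeded at 6×10^3 cells/well; after 24 h, medium replaced with compound at 100, 250, 500 μM for 72 h; controls 0.1% DMSO. MTT 0.5 mg/ml for 4 h, formazan dissolved in DMSO, read at 570 nm; control = 100%.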

[4] = Acute toxicity in ip dosed CD-1 mouse observed for 14 days; format: organism-based; conditions: in vivo, time 14 day
In short: (§1)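 CD-1 mice given compound intraperitoneally in 2% (w/v) starch mucilage, three animals per dose group; lethality observed over 14 days; procedure based on OECD recommendations.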

[5] = Acute toxicity in CD-1 mouse assessed as effect on mouse death at 900 mg/kg, ip measured after 14 days; format: organism-based; conditions: in vivo, 336 h, time 14 day; in short: as §1
Liver carboxylesterase = target: T2, Liver carboxylesterase (Sus scrofa, UniProt Q29550); experiment: Inhibition of porcine liver carboxylesterase using 4-NPA as substrate preincubated for 10 mins followed by substrate addition by spectrophotometric analysis; format: tissue-based
T2 sequence (Q29550 whole entry): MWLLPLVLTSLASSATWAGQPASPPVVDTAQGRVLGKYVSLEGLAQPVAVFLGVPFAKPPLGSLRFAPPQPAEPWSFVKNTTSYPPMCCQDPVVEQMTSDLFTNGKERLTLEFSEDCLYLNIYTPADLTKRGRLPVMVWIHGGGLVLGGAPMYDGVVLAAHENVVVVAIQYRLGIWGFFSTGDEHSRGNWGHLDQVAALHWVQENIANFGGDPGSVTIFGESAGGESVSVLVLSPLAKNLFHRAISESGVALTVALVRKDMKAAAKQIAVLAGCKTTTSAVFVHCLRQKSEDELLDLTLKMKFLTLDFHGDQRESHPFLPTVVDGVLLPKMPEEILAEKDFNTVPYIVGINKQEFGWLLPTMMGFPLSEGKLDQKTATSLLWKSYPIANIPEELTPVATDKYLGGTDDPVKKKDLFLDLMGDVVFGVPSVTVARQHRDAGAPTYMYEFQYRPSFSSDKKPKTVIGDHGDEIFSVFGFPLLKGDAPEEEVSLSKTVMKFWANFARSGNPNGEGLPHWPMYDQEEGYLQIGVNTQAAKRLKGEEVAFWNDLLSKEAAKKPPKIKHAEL
In short: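 Porcine liver CES, 0.02 unit/mL, in 0.1 M K/Na phosphate pH 8.0, 25 °C; compound in DMSO (2% v/v final) preincubated 10 min, then 1 mM 4-nitrophenyl acetate; 4-nitrophenol read at 405 nm, enzyme-free blanks. Screening at 20 μM in three separate experiments; IC50 from eight concentrations between 10^-12 and 10^-4 M, residual activity relative to inhibitor-free control.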

Cholinesterase = Cholinesterase (Equus caballus, UniProt P81908); experiment: Inhibition of equine serum BuChE using […] as substrate preincubated for 10 mins followed by substrate addition by Ellman's method
Chain of Cholinesterase (P81908 whole entry): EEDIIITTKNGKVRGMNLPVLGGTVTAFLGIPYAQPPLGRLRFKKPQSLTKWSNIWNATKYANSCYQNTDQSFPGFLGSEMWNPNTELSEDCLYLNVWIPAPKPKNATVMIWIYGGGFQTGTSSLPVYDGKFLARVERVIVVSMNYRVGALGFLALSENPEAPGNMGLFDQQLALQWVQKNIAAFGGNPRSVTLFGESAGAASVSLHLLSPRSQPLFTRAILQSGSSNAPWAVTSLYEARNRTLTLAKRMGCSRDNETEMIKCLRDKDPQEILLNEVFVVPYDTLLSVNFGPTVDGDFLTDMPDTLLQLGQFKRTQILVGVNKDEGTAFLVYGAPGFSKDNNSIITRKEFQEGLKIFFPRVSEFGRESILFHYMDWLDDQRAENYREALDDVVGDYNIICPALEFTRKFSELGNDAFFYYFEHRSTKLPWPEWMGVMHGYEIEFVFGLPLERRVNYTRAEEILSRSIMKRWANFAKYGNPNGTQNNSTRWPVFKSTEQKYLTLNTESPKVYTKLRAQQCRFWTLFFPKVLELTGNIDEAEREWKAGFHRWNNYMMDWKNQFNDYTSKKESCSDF

Chain of Acetylcholinesterase (P22303 whole entry): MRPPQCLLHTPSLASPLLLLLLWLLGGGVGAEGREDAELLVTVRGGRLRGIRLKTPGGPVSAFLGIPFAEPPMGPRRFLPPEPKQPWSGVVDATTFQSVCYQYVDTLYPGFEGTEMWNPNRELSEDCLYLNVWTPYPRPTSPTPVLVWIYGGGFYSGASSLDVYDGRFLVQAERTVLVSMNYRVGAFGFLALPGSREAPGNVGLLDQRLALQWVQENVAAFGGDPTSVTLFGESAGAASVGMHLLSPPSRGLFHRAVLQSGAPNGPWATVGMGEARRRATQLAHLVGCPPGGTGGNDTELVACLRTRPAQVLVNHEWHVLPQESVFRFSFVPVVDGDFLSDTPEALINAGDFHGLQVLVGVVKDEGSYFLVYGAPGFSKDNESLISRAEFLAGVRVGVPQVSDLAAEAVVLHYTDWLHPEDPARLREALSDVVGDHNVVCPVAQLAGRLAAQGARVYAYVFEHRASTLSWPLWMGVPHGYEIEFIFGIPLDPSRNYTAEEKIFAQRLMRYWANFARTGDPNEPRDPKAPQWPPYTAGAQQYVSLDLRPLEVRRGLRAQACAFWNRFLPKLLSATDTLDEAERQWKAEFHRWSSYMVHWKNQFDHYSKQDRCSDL

## CCOC(=O)/C(=N\Nc1ccc(C)cc1)C(=O)C(F)(F)F
Acetylcholinesterase
  IC50: 7.32 µM
[1]
  Activity: 0.95
[2]
  IC50: 21.4 µM
Liver carboxylesterase 1
  IC50: 0.00292 µM
[3]
  IC50: > 500 µM
[4]
  LD50 at 336 h: 900 mg/kg
[5]
  Activity: Non-Toxic
Liver carboxylesterase
  IC50: 0.00741 µM
Cholinesterase
  IC50: 8.34 µM
